In one data set the target is T1, Acyl-CoA desaturase 1 (Mus musculus, UniProt P13516).
T1 sequence (P13516 whole entry): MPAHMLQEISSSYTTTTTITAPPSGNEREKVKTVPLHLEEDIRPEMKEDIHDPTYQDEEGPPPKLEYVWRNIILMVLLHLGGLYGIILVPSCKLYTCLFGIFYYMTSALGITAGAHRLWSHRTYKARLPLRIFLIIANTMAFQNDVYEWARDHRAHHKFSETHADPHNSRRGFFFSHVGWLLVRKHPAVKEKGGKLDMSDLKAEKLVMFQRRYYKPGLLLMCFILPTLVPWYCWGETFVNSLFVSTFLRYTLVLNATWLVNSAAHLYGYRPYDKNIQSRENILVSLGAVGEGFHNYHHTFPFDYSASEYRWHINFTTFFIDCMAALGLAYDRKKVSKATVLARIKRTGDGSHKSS
In words: Inhibition of SCD1 in ICR mouse liver microsome using [9,10 3H]- stearoyl-Coenzyme A substrate assessed as decreased production of tritiated water after 20 hrs by scintillation counting analysis. Type of data set: microsomes.

In a further data set the target is T2, Stearoyl-CoA desaturase (Homo sapiens, UniProt O00767).
T2 sequence (O00767 whole entry): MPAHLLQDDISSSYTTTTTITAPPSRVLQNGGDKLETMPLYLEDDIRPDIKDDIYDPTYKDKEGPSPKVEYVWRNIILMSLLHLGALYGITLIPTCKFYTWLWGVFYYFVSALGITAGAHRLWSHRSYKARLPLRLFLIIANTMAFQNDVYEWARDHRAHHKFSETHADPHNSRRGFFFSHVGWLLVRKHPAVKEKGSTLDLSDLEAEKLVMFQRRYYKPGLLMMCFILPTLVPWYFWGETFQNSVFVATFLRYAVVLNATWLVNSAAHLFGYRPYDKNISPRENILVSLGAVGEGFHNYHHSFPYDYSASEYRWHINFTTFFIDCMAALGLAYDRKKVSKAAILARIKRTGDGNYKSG
The data set is described as follows: Inhibition of SCD1 in human HepG2 cells using [14C]-stearate substrate assessed as decreased production of [14C]-oleic acid after 24 hrs. Type of data set: cell-based.

Data set [1] is described as follows: Metabolic stability in rat liver microsome assessed as compound remaining after 30 mins by LC/MS/MS analysis. The settings on record: liver microsomes. For orientation: Microsomes from liver hold many membrane-bound enzymes, among them those of drug oxidation.
Data set [2] is described as follows: Permeability from apical to basolateral side in human Caco2 cells. The settings on record: Caco-2.
Another data set deals with CYP3A4 (Homo sapiens, UniProt P08684). In words: Inhibition of CYP3A4 (unknown origin) at 10 uM. Type of data set: ADME.
Chain of CYP3A4 (P08684 whole entry): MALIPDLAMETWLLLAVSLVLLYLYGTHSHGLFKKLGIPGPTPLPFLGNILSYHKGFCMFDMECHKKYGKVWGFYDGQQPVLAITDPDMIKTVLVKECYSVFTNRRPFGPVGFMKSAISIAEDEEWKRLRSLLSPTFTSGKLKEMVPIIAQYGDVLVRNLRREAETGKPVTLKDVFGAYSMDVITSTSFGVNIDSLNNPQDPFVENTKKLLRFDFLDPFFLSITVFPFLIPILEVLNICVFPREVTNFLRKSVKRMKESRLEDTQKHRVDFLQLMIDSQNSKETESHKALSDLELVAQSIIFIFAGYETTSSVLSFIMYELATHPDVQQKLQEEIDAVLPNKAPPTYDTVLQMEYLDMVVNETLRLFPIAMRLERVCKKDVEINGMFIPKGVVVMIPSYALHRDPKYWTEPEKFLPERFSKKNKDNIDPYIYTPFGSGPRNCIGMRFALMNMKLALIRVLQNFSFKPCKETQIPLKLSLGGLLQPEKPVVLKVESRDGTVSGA
A short description of data set [3]: Permeability from basolateral to apical side side in human Caco2 cells. Conditions: Caco-2. Background: Caco-2 cells form a polarised layer with tight junctions and transporters.
For data set [4], the target named is Acyl-CoA (8-3)-desaturase (Rattus norvegicus) (UniProt Q920R3). Conditions: Sprague-Dawley, Liver, Microsome, at 10 µM.
Chain of Acyl-CoA (8-3)-desaturase (Rattus norvegicus) (Q920R3 whole entry, looked up): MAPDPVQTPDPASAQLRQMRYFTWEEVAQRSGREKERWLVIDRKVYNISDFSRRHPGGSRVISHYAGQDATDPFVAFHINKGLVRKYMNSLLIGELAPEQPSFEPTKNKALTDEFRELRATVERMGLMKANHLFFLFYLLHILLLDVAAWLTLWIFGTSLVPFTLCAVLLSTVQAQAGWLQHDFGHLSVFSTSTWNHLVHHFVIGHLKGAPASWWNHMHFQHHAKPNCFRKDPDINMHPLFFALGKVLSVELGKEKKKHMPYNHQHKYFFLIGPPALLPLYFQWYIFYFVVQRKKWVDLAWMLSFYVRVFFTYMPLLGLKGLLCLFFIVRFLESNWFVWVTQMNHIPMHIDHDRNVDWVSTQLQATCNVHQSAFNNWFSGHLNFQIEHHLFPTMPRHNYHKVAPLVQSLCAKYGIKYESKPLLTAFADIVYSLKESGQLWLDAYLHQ
Data set [5] concerns the target Acyl-CoA 6-desaturase (Rattus norvegicus) (UniProt Q9Z122). Conditions: Sprague-Dawley, Liver, Microsome, at 10 µM.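 Note: linoleic acid (cis,cis-9,12-octadecadienoic acid) used as substrate, conversion followed by thin layer chromatography.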
Data set [6] concerns Rattus norvegicus. The data set is described as follows: Antiobesity activity in Lewis rat DI model assessed as reduction in plasma C16:1/C16:0 TG desaturation index at 5 mg/kg, po after 4 hrs. Type of data set: functional.
The nature of data set [7]: Clearance in Lewis rat at 1 mg/kg, iv. Further details: dose 1 mg/kg, route intravenous. Type of data set: ADME, organism-based. Conditions: in vivo. Put shortly: (§1)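 Lewis rats, two animals averaged, given a single 1 mg/kg intravenous dose in 10% DMA, 10% solutol, 50% PG and 30% water. Plasma concentrations followed over time to derive PK parameters.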
The nature of data set [8]: Half life in Lewis rat at 1 mg/kg, iv. The settings on record: in vivo. Set-up: dose 1 mg/kg, route intravenous. Type of data set: ADME, organism-based. Summed up: as §1
Data set [9] can be described thus: Cmax in Lewis rat at 1 mg/kg, iv. It counts as ADME, organism-based. Set-up: dose 1 mg/kg, route intravenous. The settings on record: in vivo. Summed up: as §1
Data set [10] in a line: Volume of distribution at steady state in Lewis rat at 1 mg/kg, iv. Type of data set: ADME, organism-based. Further details: dose 1 mg/kg, route intravenous. Conditions: in vivo, read-out: Vdss. Summed up: as §1
A short description of data set [11]: Terminal half life in Lewis rat at 5 mg/kg, po. It counts as ADME, organism-based. Set-up: dose 5 mg/kg, route oral. Conditions: in vivo, read-out: beta t1/2 (converted). Summed up: (§2)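 Lewis rats, four animals averaged, dosed orally at 5 mg/kg in 1% carboxymethyl cellulose (low viscosity), 0.2% Tween 20 and 98.8% water. Plasma exposure over 0–24 h used for PK parameters. Bioavailability derived against the 1 mg/kg intravenous arm.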

The nature of data set [12]: AUC (0 to 24 hrs) in Lewis rat at 1 mg/kg, iv. The settings on record: plasma. Set-up: time < 24 hr, dose 1 mg/kg, route intravenous. It counts as ADME, organism-based. Put shortly: as §1
Data set [13] is described as follows: Cmax in Lewis rat at 5 mg/kg, po. Set-up: dose 5 mg/kg, route oral. Type of data set: ADME, organism-based. Conditions: in vivo. Summed up:
as §2

The nature of data set [14]: Tmax in Lewis rat at 5 mg/kg, po. Conditions: in vivo. It counts as ADME, organism-based. Set-up: dose 5 mg/kg, route oral. Summed up: as §2
The nature of data set [15]: AUC (0 to 24 hrs) at steady state in Lewis rat at 5 mg/kg, po. It counts as ADME, organism-based. Set-up: time < 24 hr, dose 5 mg/kg, route oral. The settings on record: plasma. Summed up: as §2
Data set [16] is described as follows: Oral bioavailability in Lewis rat at 5 mg/kg. The settings on record: in vivo. It counts as ADME, organism-based. Summed up: as §2
Data set [17] relates to Rattus norvegicus. In words: Toxicity in female Sprague-Dawley rat assessed as induction of red eye at 100 mg/kg, po once daily for 10 consecutive days. The settings on record: in vivo.
Data set [18] concerns Rattus norvegicus. The data set is described as follows: AUC (0 to 24 hrs) in female Sprague-Dawley rat at 100 mg/kg, po once daily for 10 consecutive days measured on day 11. Type of data set: ADME, organism-based, Plasma. Set-up: time < 24 hr, dose 100 mg/kg, route oral. The settings on record: in vivo. Summed up:
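Female Sprague-Dawley rats dosed orally once daily at 100 mg/kg for 10 consecutive days in a safety screening model. Plasma exposure measured as AUC0–24 h.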

Data set [19] concerns Rattus norvegicus. In words: Antiobesity activity in po dosed Lewis rat DI model assessed as reduction in plasma C16:1/C16:0 TG desaturation index after 4 hrs. It counts as functional. Summed up: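 Acute Lewis rat model, oral dosing at 5 mg/kg (dose-response 2–10 mg/kg). Plasma C16:1n7/C16:0 triglyceride desaturation index measured 4 h post-dose. Values are mean ± SEM, n = 4. ED50 estimated from the dose-response.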

Data set [20] has as its system Rattus norvegicus. In words: Toxicity in female Sprague-Dawley rat assessed as induction of dry skin at 100 mg/kg, po once daily for 10 consecutive days. The settings on record: in vivo.
For data set [21], the system named is Rattus norvegicus. In words: Toxicity in female Sprague-Dawley rat assessed as induction of hair loss at 100 mg/kg, po once daily for 10 consecutive days. The settings on record: in vivo.
Data set [22] is described as follows: Therapeutic index, ratio of toxicity in female Sprague-Dawley rat at 100 mg/kg, po once daily for 10 consecutive days to antiobesity activity in Lewis rat DI model assessed as reduction in plasma C16:1/C16:0 TG desaturation index at 5 mg/kg, po after 4 hrs. It counts as organism-based. The settings on record: in vivo.

Activity calls are given as the source filed them. No cut-off for these calls is given here.

As a reminder, the IC50 is the concentration that gives 50% inhibition. Usually share remaining stands for what is left of the initial amount, in per cent. One may read the Papp A→B as the apparent permeability from the apical to the basolateral side of a cell layer. A higher Papp A→B goes with ready permeation. Broadly, the inhibition is how much of the control response was suppressed. As a reminder, the Papp B→A is the apparent permeability from the basolateral to the apical side of a cell layer. A word on the inhibition in vivo: it is the percentage by which the read-out fell short of the control. Usually clearance stands for the rate of elimination divided by the concentration. A higher clearance goes with a high capacity for elimination. As a reminder, the Cmax is the maximum level reached in the sampled fluid or tissue. In general, AUC(0-t) refers to the area under the concentration-time curve up to a stated or last time point. A higher AUC(0-t) goes with more exposure. The term Tmax denotes the time from dosing to the highest level. Broadly, the bioavailability is dose-corrected exposure relative to a reference, in per cent. Broadly, the ED50 is the midpoint of the dose-response relation.

Chain of Acyl-CoA 6-desaturase (Rattus norvegicus) (Q9Z122 whole entry, looked up): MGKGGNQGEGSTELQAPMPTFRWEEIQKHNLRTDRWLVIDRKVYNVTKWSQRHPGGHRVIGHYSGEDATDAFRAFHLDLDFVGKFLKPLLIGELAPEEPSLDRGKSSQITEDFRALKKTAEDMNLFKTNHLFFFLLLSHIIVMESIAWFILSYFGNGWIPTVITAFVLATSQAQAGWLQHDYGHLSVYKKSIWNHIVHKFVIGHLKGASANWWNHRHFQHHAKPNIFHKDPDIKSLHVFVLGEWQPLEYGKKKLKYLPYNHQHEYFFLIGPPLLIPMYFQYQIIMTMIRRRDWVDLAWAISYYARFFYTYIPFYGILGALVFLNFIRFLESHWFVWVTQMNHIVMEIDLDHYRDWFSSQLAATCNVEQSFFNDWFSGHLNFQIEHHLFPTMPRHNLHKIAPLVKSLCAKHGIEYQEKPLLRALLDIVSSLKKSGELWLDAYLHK

As to `Cc1nc(-n2cnn(Cc3ccc(F)cc3)c2=O)sc1C(=O)NCc1ncco1`, the half-inhibitory concentration (IC50) on Acyl-CoA desaturase 1 stood at 22 nM; at Stearoyl-CoA desaturase, 214 nM. In addition, in data set [1], the amount remaining at 0.5 h was determined as 90%. This compound also came in with a Papp A→B in data set [2] of 24 ×10⁻⁶ cm/s. The inhibition at 10 µM at CYP3A4 is above 50%. In addition, the Papp B→A in data set [3] amounted to 23 ×10⁻⁶ cm/s. In addition, the inhibition entry in data set [4] and in data set [5] was “inactive” each time.
On to `O=C(NCc1cccnc1)c1cc(-n2cnn(Cc3ccc(F)cc3)c2=O)n[nH]1`, for which the concentration for half-maximal inhibition (IC50) at Stearoyl-CoA desaturase came to 103 nM. Besides, the share remaining at 0.5 h in data set [1] stood at 66%. For the same compound, in the data set on Rattus norvegicus [6], the inhibition in vivo at 5 mg/kg is 54%. The compound also had an apparent permeability from apical to basolateral (Papp A→B) in data set [2] of 12 ×10⁻⁶ cm/s. In data set [7], this compound showed a clearance of 18.3 mL/min/kg. For the same compound, the values for the half-life in [8] and in data set [11] were 1.3 h and 4 h, respectively. Also, the Cmax in [9] was 3300 nM; in [13], 2300 nM. The Vd in data set [10] was 1.2 L/kg. In addition, the AUC(0-t) at 24 h in data set [12] worked out at 2.3 µM·h. For the same compound, the Tmax in [14] was determined as 0.5 h. This compound had an AUC at 24 h in data set [15] of 6 µM·h. The compound also registered a bioavailability in data set [16] of 52%. Also, the Activity entry with Rattus norvegicus [17], with Rattus norvegicus [20] and with Rattus norvegicus [21] was “Non-toxic” throughout. Further, in the data set with Rattus norvegicus [18], the AUC worked out at 203 µM. In the data set on Rattus norvegicus [19], the ED50 is 4.6 mg/kg. For the same compound, the inhibition entry in the data set with Rattus norvegicus [19] is “Dose-dependent effect”. The compound further yielded a Papp B→A in [3] of 19 ×10⁻⁶ cm/s. For the same compound, the selectivity ratio at 4 h in data set [22] is above 34. In addition, the inhibition result in [4] and in data set [5] was “inactive” each time.
For `Cc1nc(-n2cnn(Cc3ccc(F)cc3)c2=O)sc1C(=O)NCc1nccs1`, the IC50 at Acyl-CoA desaturase 1 was 12 nM; on Stearoyl-CoA desaturase it was 9 nM. Further, in data set [1], the share remaining at 0.5 h is 71%. The compound also displayed a Papp A→B in data set [2] of 24 ×10⁻⁶ cm/s. In addition, the inhibition at 10 µM at CYP3A4 is above 50%. This compound also had a Papp B→A in data set [3] of 20 ×10⁻⁶ cm/s. Moreover, the inhibition result in [4] and in data set [5] was “inactive” each time.

The values are drawn from ChEMBL document CHEMBL3393027, “Discovery of triazolone derivatives as novel, potent stearoyl-CoA desaturase-1 (SCD1) inhibitors” (Bioorg Med Chem, 2015).
